According to ChEMBL document CHEMBL2440017, “Discovery of a potent, selective, and orally bioavailable histamine H3 receptor antagonist SAR110068 for the treatment of sleep-wake disorders” (Bioorg Med Chem Lett, 2013):
The source made the active and inactive calls. The rule behind the calls is not given here.

Columns and labels:
Rattus norvegicus [1] = assay: Awakening activity in rat assessed as increased wakefulness at 10 mg/kg, ip after 3 hrs; assay type: functional, organism-based; parameters: dose 10 mg/kg
In short: (§1)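 Rats given compound orally at 3 or 10 mg/kg, or reference drugs i.p. or p.o. at 10 mg/kg. EEG recorded during the light phase and scored as wakefulness, slow wave sleep and REM sleep. Time-course analysis of the effects.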

Histamine receptor H3 = Histamine receptor H3 (Macaca mulatta, UniProt Q865E1); assay: Displacement of [3H]N-alpha-methylhistamine from rhesus monkey histamine H3 receptor expressed in CHO cells; assay type: cell-based
Histamine receptor H3, sequence (Q865E1 whole entry): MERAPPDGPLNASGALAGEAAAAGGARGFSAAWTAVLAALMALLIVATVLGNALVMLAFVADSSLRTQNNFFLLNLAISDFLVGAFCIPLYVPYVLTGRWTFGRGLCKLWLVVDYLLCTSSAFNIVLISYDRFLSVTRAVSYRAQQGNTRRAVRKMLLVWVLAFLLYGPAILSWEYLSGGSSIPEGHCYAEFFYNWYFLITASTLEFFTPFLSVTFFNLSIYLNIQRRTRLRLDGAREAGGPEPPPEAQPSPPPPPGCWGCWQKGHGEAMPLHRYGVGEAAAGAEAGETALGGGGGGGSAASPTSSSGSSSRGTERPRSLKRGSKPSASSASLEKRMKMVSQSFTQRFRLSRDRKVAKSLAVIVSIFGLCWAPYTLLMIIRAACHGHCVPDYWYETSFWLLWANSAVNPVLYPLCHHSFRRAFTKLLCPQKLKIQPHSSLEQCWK
In short: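 Membranes from CHO cells stably expressing rhesus monkey H3 receptor. Competition binding against [3H]N-α-methylhistamine; Ki values are means of three or more determinations.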

Rattus norvegicus [2] = assay: Awakening activity in rat assessed as increased wakefulness at 10 mg/kg, po after 3 to 4 hrs; assay type: functional, organism-based; parameters: dose 10 mg/kg; in short: as §1
Rattus norvegicus [3] = assay: Awakening activity in rat assessed as decrease of theta rhythm at 10 mg/kg, po after 3 to 4 hrs; assay type: functional, organism-based; parameters: dose 10 mg/kg
Rattus norvegicus [4] = assay: Awakening activity in rat assessed as increased wakefulness at 10 mg/kg, po after 1 hr; assay type: functional, organism-based; parameters: dose 10 mg/kg; in short: as §1
Rattus norvegicus [5] = assay: Awakening activity in rat assessed as increased wakefulness at 10 mg/kg, po; assay type: functional, organism-based; parameters: dose 10 mg/kg
Rattus norvegicus [6] = assay: Awakening activity in rat assessed as decrease in slow wave and REM sleep at 10 mg/kg, po; assay type: functional, organism-based; parameters: dose 10 mg/kg

Row | Structure (SMILES) | Ki (Histamine receptor H3) [nM] | further results
1 | O=C(c1ccc(OCCCc2c[nH]cn2)cc1)C1CC1 |  | Activity (Rattus norvegicus [1]): Active
2 | CC1CCCN1C1CCN(c2ccc(NC(=O)C3CCCO3)cc2)C1 (mixture of isomers) | 8.7 | 
3 | Cc1cc(NC(=O)C2CC3CCC2C3)ccc1N1CCC(N2CCCC2C)C1 (mixture of isomers) | 130 | 
4 | CC(=O)N1CCCC1C(=O)Nc1ccc(N2CCC(N3CCCC3C)C2)cc1C (mixture of isomers) | 57.7 | 
5 | Cc1cc(N2CCC(N3CCCC3C)C2)ccc1NC(=O)C1CCCO1 (mixture of isomers) | 7.34 | 
6 | Cc1cc(N2CC[C@H](N3CCC[C@@H]3C)C2)ccc1NC(=O)CC1CCCC1 | 0.85 | 
7 | Cc1cc(N2CCC(N3CCCC3C)C2)ccc1NC(=O)C1CCCCC1 (mixture of isomers) | 9 | 
8 | CC(=O)N1CCCC1C(=O)Nc1ccc(N2CCC(N3CCCC3C)C2)c(C)c1 (mixture of isomers) | 44.9 | 
9 | C[C@@H]1CCCN1CCc1cc2cc(-c3ccc(C#N)cc3)ccc2o1 |  | Activity (Rattus norvegicus [2]): Active; Activity (Rattus norvegicus [3]): Active
10 | CC1CCCN1C1CCN(c2ccc(NC(=O)C3CC4CCC3C4)cc2)C1 (configuration not stated) | 15.7 | 
11 | Cc1cc(NC(=O)C2CCCO2)ccc1N1CCC(N2CCCC2C)C1 (mixture of isomers) | 17 | 
12 | CNC(=O)c1ccc(Oc2ccc3c(c2)CCN(C2CCC2)CC3)nc1 |  | Activity (Rattus norvegicus [4]): Active
13 | Cc1cc(N2CC[C@H](N3CCC[C@@H]3C)C2)ccc1NC(=O)C1CCCO1 (some centres not stated) | 7.33 | 
14 | S=C(NC1CCCCC1)N1CCC(c2cnc[nH]2)CC1 |  | Activity (Rattus norvegicus [5]): Active; Activity (Rattus norvegicus [6]): Active
15 | CC(=O)N1CCCC1C(=O)Nc1ccc(N2CCC(N3CCCC3C)C2)cc1 (mixture of isomers) | 14.1 | 
16 | Cc1cc(N2CC[C@H](N3CCC[C@@H]3C)C2)ccc1NC(=O)C1CCCCC1 | 0.39 | 
17 | Cc1cc(N2CCC(N3CCCC3C)C2)ccc1NC(=O)C1CC2CCC1C2 (mixture of isomers) | 19.9 | 
18 | Cc1cc(N2CC[C@H](N3CCC[C@@H]3C)C2)ccc1NC(=O)C1CC2CCC1C2 (some centres not stated) | 0.55 | 
19 | Cc1cc(N2CC[C@@H](N3CCC[C@@H]3C)C2)ccc1NC(=O)C1CCOCC1 (racemic) | 3.9 | 
20 | Cc1cc(N2CC[C@H](N3CCC[C@@H]3C)C2)ccc1NC(=O)C1C(C)(C)C1(C)C | 0.55 | 
